Experiments:
Conditions in all cases: stereoisomer not certain
OR10G2 (Homo sapiens) = biological target: T1, OR10G2 (Homo sapiens) (UniProt Q8NGC3)
T1 sequence (whole entry): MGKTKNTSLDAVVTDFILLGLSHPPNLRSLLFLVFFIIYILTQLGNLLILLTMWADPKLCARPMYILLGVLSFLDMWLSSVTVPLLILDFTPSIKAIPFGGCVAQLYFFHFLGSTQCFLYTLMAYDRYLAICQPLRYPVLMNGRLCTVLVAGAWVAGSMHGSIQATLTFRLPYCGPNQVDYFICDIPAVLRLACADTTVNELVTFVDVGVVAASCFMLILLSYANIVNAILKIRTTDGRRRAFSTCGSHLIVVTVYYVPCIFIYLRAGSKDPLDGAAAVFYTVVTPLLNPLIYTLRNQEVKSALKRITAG
Outline: (§1)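 Transient luciferase assays in mammalian cell lines were common, though methods varied by source. The values come from published papers and their supplementary material, with extra details from the original authors when needed. Responsive refers to a measured signal the original authors judged statistically different from baseline, and non-responsive (inactive) to the remainder.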

OR10G3 (Homo sapiens) = biological target: T2, OR10G3 (Homo sapiens) (UniProt Q8NGC4)
T2 sequence (whole entry): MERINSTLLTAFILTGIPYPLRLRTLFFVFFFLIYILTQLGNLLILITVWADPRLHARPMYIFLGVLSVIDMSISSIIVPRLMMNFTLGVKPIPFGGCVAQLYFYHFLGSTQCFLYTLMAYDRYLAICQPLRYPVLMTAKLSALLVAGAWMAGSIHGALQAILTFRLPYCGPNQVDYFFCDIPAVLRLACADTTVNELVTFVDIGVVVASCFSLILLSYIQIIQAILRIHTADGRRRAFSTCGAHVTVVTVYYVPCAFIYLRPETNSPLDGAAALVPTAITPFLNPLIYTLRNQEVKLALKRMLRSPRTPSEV
Outline: as §1

OR10G4 (Homo sapiens) = biological target: T3, OR10G4 (Homo sapiens) (UniProt Q8NGN3)
T3 sequence (whole entry): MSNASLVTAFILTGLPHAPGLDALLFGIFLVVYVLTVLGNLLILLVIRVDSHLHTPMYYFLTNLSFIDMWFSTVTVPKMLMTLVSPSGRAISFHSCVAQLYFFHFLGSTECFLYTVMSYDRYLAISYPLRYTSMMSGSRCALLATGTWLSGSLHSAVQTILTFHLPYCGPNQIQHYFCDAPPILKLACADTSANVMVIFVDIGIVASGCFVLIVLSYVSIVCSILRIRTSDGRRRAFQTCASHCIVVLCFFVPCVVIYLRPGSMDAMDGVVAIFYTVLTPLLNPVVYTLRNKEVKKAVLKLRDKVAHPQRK
Outline: as §1

OR10G6 (Homo sapiens) = biological target: T4, OR10G6 (Homo sapiens) (UniProt Q8NH81)
T4 sequence (whole entry): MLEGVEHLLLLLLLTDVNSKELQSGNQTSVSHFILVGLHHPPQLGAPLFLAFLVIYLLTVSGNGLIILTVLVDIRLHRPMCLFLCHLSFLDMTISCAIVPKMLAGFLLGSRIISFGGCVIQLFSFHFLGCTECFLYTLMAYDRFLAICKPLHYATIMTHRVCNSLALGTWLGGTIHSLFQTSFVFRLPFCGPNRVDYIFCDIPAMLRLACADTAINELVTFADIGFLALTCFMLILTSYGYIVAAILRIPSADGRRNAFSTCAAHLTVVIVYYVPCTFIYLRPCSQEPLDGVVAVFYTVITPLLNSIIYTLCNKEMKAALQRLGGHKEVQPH
Outline: as §1

OR10G7 (Homo sapiens) = biological target: T5, OR10G7 (Homo sapiens) (UniProt Q8NGN6)
T5 sequence (whole entry): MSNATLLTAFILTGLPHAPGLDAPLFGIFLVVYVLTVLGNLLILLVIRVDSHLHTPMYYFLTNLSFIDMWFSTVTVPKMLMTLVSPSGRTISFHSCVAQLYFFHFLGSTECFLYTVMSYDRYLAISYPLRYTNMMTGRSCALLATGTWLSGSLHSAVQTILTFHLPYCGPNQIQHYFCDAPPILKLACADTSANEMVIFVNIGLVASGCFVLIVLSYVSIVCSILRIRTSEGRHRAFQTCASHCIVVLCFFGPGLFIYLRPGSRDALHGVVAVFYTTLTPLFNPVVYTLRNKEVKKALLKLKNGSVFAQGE
Outline: as §1

OR10G8 (Homo sapiens) = biological target: T6, OR10G8 (Homo sapiens) (UniProt Q8NGN5)
T6 sequence (whole entry): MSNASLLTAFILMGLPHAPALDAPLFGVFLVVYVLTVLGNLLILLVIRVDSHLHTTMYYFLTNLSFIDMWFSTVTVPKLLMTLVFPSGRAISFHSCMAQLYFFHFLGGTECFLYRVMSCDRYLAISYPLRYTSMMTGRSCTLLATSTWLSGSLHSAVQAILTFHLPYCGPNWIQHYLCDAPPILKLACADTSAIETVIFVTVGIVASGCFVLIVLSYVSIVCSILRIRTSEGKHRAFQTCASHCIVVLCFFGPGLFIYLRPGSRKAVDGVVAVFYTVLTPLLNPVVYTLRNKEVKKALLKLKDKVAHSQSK
Outline: as §1

OR10G9 (Homo sapiens) = biological target: T7, OR10G9 (Homo sapiens) (UniProt Q8NGN4)
T7 sequence (whole entry): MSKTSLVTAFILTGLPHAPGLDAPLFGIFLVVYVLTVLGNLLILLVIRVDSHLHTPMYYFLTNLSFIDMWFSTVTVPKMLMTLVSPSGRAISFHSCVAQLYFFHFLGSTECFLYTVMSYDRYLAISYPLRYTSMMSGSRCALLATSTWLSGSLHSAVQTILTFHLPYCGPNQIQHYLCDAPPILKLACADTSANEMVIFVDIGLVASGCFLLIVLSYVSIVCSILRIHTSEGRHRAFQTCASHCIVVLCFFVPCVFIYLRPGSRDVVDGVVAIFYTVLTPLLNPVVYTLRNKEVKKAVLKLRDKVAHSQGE
Outline: as §1

OR10H1 (Homo sapiens) = biological target: T8, OR10H1 (Homo sapiens) (UniProt Q9Y4A9)
T8 sequence (whole entry): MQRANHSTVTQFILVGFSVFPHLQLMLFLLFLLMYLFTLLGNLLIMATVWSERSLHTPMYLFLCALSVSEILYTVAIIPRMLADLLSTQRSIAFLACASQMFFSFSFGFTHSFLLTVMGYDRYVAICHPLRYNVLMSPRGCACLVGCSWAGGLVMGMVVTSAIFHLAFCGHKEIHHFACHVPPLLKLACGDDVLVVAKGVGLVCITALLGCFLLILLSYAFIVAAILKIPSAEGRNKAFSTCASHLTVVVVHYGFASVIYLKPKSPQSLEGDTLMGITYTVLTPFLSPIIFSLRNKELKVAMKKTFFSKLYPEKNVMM
Outline: as §1

OR10H2 (Homo sapiens) = biological target: T9, OR10H2 (Homo sapiens) (UniProt O60403)
T9 sequence (whole entry): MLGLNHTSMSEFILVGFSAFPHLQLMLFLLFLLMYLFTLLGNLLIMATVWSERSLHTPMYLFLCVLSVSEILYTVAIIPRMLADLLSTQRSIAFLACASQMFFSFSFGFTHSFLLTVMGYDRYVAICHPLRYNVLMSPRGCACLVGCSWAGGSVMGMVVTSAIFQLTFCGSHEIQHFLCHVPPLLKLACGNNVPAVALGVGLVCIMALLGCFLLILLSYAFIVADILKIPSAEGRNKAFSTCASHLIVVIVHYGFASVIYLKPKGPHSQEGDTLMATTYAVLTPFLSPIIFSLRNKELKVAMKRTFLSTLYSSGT
Outline: as §1

OR10H3 (Homo sapiens) = biological target: T10, OR10H3 (Homo sapiens) (UniProt O60404)
T10 sequence (whole entry): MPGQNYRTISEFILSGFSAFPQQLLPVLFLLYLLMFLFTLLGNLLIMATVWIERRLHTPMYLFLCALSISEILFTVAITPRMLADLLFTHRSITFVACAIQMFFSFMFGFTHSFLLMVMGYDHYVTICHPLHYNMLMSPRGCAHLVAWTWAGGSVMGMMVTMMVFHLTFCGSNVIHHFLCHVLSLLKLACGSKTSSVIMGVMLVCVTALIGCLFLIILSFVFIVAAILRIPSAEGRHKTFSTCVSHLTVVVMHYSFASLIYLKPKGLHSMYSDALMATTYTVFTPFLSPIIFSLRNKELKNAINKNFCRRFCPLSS
Outline: as §1

Measured: odorant receptor agonist call;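 note: active if original authors judged signal statistically different from baseline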

CCC(S)C(C)CO (stereo not given)
inactive: OR10G2 (Homo sapiens) | OR10G3 (Homo sapiens) | OR10G4 (Homo sapiens) | OR10G6 (Homo sapiens) | OR10G7 (Homo sapiens) | OR10G8 (Homo sapiens) | OR10G9 (Homo sapiens) | OR10H1 (Homo sapiens) | OR10H2 (Homo sapiens) | OR10H3 (Homo sapiens)
